Assay results published in ChEMBL document CHEMBL4052832, “Selective Inhibitors of Human Neuraminidase 3” (J Med Chem, 2018).
Converted amounts (≈) assume the structure as drawn. The source made the active and inactive calls. No cut-off for these calls is given here.

Experiments:
Sialidase-3 [1] = target: T1, Sialidase-3 (Homo sapiens, UniProt Q9UQ49); assay: Inhibition of human N-terminal MBP-fused NEU3 expressed in Escherichia coli using 4MU-NANA as substrate preincubated for 15 mins followed by substrate addition measured after 30 mins by fluorescence based assay
T1 sequence (Q9UQ49 whole entry): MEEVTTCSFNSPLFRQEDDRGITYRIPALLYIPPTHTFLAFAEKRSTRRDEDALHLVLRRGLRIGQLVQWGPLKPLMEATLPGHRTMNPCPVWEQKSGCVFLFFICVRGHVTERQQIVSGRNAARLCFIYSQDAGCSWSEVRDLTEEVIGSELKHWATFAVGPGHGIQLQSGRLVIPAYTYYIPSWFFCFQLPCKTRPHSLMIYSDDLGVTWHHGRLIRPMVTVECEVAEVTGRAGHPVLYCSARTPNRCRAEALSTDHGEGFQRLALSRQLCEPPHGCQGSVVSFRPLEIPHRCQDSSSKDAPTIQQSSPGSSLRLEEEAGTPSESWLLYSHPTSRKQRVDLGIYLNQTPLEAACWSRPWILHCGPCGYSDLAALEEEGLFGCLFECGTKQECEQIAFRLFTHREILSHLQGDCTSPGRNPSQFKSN

Sialidase-1 [2] = target: T2, Sialidase-1 (Homo sapiens, UniProt Q99519); assay: Inhibition of human CathA-IRES-6His-tagged NEU1 expressed in HEK293T cells using 4MU-NANA as substrate preincubated for 15 mins followed by substrate addition measured after 30 mins by fluorescence based assay; format: cell-based, HEK-293T
Sialidase-3 [3] = target: T1, Sialidase-3; assay: Inhibition of human N-terminal MBP-fused NEU3 expressed in Escherichia coli using GM3 as substrate preincubated for 15 mins followed by substrate addition measured after 30 mins by fluorescence based assay
Summary of the method: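 GM3 hydrolysis in 0.1 M sodium acetate pH 4.5. Serially diluted inhibitors preincubated with enzyme 15 min at 0 °C, then GM3 added to 500 μM for 30 min at 37 °C. Quenched with fresh 0.2 M sodium borate pH 10.2, then malononitrile added to form a fluorescent adduct with freed sialic acid; ex 357/em 434 nm.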

[4] = target: Sialidase-1 (Mus musculus) (UniProt O35657); assay: Inhibition of NEU1 in C57BL6 mouse brain homogenate assessed as residual activity at 10 uM using 4MU-NANA as substrate after 30 mins relative to control
Summary of the method: (§1)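 Brains from 12-week-old WT, neu1−/−, neu3−/− or neu3−/−neu4−/− mice, snap-frozen and homogenized in water; protein by Bradford. Acidic neuraminidase assayed at pH 4.6 using homogenate equal to 300 μg protein, inhibitor 0–150 μM and 200 μM 4MU-NANA, 37 °C for 30 min. Stopped with 0.4 M glycine pH 10.5. Activity relative to no-inhibitor, mean ± SD of 6–12 experiments.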

Sialidase-1 [5] = target: T2, Sialidase-1; assay: Inhibition of human CathA-IRES-6His-tagged NEU1 expressed in HEK293T cells using 4MU-NANA as substrate preincubated for 15 mins followed by substrate addition measured every minute for 30 mins by fluorescence based assay; format: cell-based; conditions: hek-293t
Summary of the method: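 Ki determination. Enzyme preincubated with serially diluted inhibitor 15 min at 0 °C, then serial 4MU-NANA concentrations added.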

[6] = target: Sialidase-1 (Mus musculus) (UniProt O35657); assay: Inhibition of NEU1 in NEU3/NEU4 double knockout C57BL6 mouse brain homogenate up to 150 uM using 4MU-NANA as substrate after 30 mins; summary of the method: as §1
[7] = target: Sialidase NEU3/NEU4 (Mus musculus) (UniProt Q9JMH7+Q8BZL1); assay: Inhibition of NEU3/NEU4 in NEU1 knockout C57BL6 mouse brain homogenate assessed as residual activity using 4MU-NANA as substrate after 30 mins relative to control; summary of the method: as §1
Sialidase NEU3/NEU4 (Mus musculus), sequence (Q8BZL1 whole entry, looked up, the tested form may be a part): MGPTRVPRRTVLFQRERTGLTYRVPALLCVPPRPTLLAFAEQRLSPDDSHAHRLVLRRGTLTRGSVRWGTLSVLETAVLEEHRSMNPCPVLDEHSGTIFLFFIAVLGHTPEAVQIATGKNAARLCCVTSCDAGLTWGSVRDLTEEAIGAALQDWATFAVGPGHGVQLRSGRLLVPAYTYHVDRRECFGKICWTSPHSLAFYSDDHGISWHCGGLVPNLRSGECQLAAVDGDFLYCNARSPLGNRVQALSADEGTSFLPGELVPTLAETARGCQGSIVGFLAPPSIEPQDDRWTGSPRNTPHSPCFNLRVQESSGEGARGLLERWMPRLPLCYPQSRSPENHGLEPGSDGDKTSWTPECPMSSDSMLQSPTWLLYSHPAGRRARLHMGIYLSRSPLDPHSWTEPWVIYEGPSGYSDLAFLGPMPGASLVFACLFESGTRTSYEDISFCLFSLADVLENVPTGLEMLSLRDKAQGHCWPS
Sialidase NEU3/NEU4 (Mus musculus), sequence (Q9JMH7 whole entry, looked up, the tested form may be a part): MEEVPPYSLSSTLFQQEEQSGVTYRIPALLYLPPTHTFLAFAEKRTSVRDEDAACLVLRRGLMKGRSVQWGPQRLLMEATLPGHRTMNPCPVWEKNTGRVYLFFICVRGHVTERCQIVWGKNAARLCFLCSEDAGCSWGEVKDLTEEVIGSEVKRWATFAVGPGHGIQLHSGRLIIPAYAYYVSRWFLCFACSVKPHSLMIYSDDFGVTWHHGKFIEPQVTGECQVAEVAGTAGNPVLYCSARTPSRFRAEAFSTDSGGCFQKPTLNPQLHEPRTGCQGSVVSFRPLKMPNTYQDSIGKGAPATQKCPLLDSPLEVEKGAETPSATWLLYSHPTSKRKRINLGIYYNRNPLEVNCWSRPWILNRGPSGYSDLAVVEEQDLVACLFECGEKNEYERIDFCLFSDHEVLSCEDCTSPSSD

Sialidase-3 [8] = target: T1, Sialidase-3; assay: Inhibition of human N-terminal MBP-fused NEU3 expressed in Escherichia coli using 4MU-NANA as substrate preincubated for 15 mins followed by substrate addition measured every minute for 30 mins by fluorescence based assay
[9] = Octanol-water partition coefficient, log D of compound at pH 7.4 at 10 uM after 2 hrs by LC-MS based shake flask analysis; format: physicochemical
Summary of the method: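 Shake-flask log D at pH 7.4. Octanol and 0.1 M Tris-HCl pH 7.4, mutually saturated. Compound at 10 μM in buffer with 0.1% DMSO, at two octanol:buffer ratios, each in triplicate.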

Sialidase-4 = target: T3, Sialidase-4 (Homo sapiens, UniProt Q8WWR8); assay: Inhibition of human N-terminal MBP-fused NEU4 expressed in Escherichia coli using 4MU-NANA as substrate preincubated for 15 mins followed by substrate addition measured after 30 mins by fluorescence based assay
T3 sequence (Q8WWR8 whole entry): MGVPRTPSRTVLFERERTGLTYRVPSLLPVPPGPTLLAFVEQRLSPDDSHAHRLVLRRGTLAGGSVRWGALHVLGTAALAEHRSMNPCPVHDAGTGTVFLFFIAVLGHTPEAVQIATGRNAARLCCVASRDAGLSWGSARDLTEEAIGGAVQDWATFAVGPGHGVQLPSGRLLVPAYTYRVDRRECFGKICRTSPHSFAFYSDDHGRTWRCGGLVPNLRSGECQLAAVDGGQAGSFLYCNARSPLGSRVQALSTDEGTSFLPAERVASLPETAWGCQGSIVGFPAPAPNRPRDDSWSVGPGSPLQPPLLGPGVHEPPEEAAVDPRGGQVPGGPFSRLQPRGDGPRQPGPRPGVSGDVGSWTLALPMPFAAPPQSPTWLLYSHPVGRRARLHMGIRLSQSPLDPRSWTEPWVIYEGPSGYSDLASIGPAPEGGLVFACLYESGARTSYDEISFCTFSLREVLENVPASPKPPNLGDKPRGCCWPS

[10] = Apparent permeability from basolateral side to apical side in human Caco2 cells at 62.5 uM after 30 mins by LC-MS analysis; format: ADME, cell-based; conditions: Caco-2
Summary of the method: (§2)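 Caco-2 monolayer permeation run in triplicate in the apical-to-basolateral and basolateral-to-apical directions. Compound at 62.5 μM in the donor chamber with 0.6% DMSO. Samples taken at 30 min for LC-MS. Papp = (dQ/dt)/(A × c0). Efflux ratio is Papp b→a over Papp a→b.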

[11] = Kinetic solubility of compound in Prisma HT 6.5 buffer at pH 7.4 at 10 mM incubated in supersonic bath for 30 mins measured after 24 hrs by LC-MS analysis; format: physicochemical; conditions: pH 6.5, in the assay text read “at pH 6.5” for “at pH 7.4”, read-out: Kinetic_solubility
Summary of the method: (§3)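 Kinetic solubility. 10 mM DMSO stock diluted 1:100 into 0.1 M Tris-HCl pH 7.4, Prisma HT buffer, or 0.9% NaCl in water (final 1% DMSO). Sonicated 30 min at 25 °C, equilibrated 24 h at 25 °C, filtered (0.2 μm), diluted in MeOH and analysed by LC-MS. Single measurements.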

[12] = Half life in human liver microsomes at 20 uM by LC-MS analysis; format: ADME, microsome
[13] = Kinetic solubility of compound in 0.9% NaCl at 10 mM incubated in supersonic bath for 30 mins measured after 24 hrs by LC-MS analysis; format: physicochemical; conditions: read-out: Kinetic_solubility; summary of the method: as §3
[14] = Efflux ratio of apparent permeability from basolateral to apical side over apical to basolateral side of human Caco2 cells at 62.5 uM after 30 mins by LC-MS analysis; format: ADME, cell-based; conditions: Caco-2; summary of the method: as §2
[15] = Kinetic solubility of compound in Tris-HCl buffer at pH 7.4 at 10 mM incubated in supersonic bath for 30 mins measured after 24 hrs by LC-MS analysis; format: physicochemical; conditions: Tris-HCl buffer, pH 7.4; read-out: Kinetic_solubility; summary of the method: as §3
[16] = Apparent permeability from apical side to basolateral side in human Caco2 cells at 62.5 uM after 30 mins by LC-MS analysis; format: ADME, cell-based; conditions: Caco-2; summary of the method: as §2

CC(=O)N[C@H]1[C@H]([C@H](O)[C@H](O)Cn2cc(-c3ccc(C(=O)O)cc3)nn2)OC(C(=O)O)=C[C@@H]1NC(=O)NCCC(=O)O
IC50 (Sialidase-3 [1]): > 500 µM
IC50 (Sialidase-1 [2]): > 500 µM

CC(=O)N[C@H]1[C@H]([C@H](O)[C@H](O)Cn2cc(-c3ccc(-c4ccccc4)cc3)nn2)OC(C(=O)O)=C[C@@H]1NC(=N)N
IC50 (Sialidase-3 [3]): 3.8 µM
Activity [4]: 85%
Ki (Sialidase-1 [5]): Not Active
IC50 (Sialidase-3 [1]): 0.58 µM
inhibition [6]: inactive
Activity [7]: 60%
IC50 (Sialidase-1 [2]): > 500 µM
Ki (Sialidase-3 [8]): 0.32 µM
logD at 2 h, 10 µM [9]: 1.2

CC(=O)N[C@H]1[C@H]([C@H](O)[C@H](O)Cn2cc(-c3ccc(CO)cc3)nn2)OC(C(=O)O)=C[C@@H]1O
logD at 2 h, 10 µM [9]: < -1.5

CC(=O)N[C@H]1[C@H]([C@H](O)[C@H](O)Cn2cc(-c3ccc(C(=O)O)cc3)nn2)OC(C(=O)O)=C[C@@H]1N=[N+]=[N-]
IC50 (Sialidase-1 [2]): > 500 µM

CC(=O)N[C@H]1[C@H]([C@H](O)[C@H](O)Cn2cc(-c3ccc(C(=O)O)cc3)nn2)OC(C(=O)O)=C[C@@H]1O
IC50 (Sialidase-4): 3 µM
IC50 (Sialidase-3 [1]): 1.1 µM
IC50 (Sialidase-1 [2]): 240 µM

CCCCOC(=O)C1=C[C@H](O)[C@@H](NC(C)=O)[C@H]([C@H](O)[C@H](O)Cn2cc(-c3ccc(-c4ccccc4)cc3)nn2)O1
Papp B→A at 0.5 h, 62.5 µM [10]: 2.2 ×10⁻⁶ cm/s
solubility kinetic at 24 h, 10000 µM [11]: 3.2 µg/mL (≈ 5.81 µM)
half-life at 20 µM [12]: > 1.5 h
solubility kinetic at 24 h, 10000 µM [13]: 5 µg/mL (≈ 9.08 µM)
efflux ratio at 0.5 h, 62.5 µM [14]: 6.7
solubility kinetic at 24 h, 10000 µM [15]: 3.9 µg/mL (≈ 7.08 µM)
Papp A→B at 0.5 h, 62.5 µM [16]: 0.32 ×10⁻⁶ cm/s
logD at 2 h, 10 µM [9]: 3.8

CCOC(=O)C1=C[C@H](O)[C@@H](NC(C)=O)[C@H]([C@H](O)[C@H](O)Cn2cc(-c3ccc(-c4ccccc4)cc3)nn2)O1
solubility kinetic at 24 h, 10000 µM [11]: 3.2 µg/mL (≈ 6.12 µM)
solubility kinetic at 24 h, 10000 µM [13]: 3.7 µg/mL (≈ 7.08 µM)
solubility kinetic at 24 h, 10000 µM [15]: 13.8 µg/mL (≈ 26.4 µM)
logD at 2 h, 10 µM [9]: 3.4

CC(=O)N[C@H]1[C@H]([C@H](O)[C@H](O)Cn2cc(-c3ccc(Oc4ccccc4)cc3)nn2)OC(C(=O)O)=C[C@@H]1O
IC50 (Sialidase-1 [2]): > 500 µM
